What is called IC50 is the concentration that inhibits the measured activity by half. By Ki is commonly meant a measure of affinity in units of concentration, obtained from inhibition or displacement.

Bounds are passed on as bounds.

26 compounds from ChEMBL document CHEMBL4321805, “A Conformational Restriction Strategy for the Identification of a Highly Selective Pyrimido-pyrrolo-oxazine mTOR Inhibitor” (J Med Chem, 2019) can be followed below.

The species named for series [1] is Homo sapiens. Briefly: Selectivity ratio of Ki for inhibition of alexa fluor 647-labeled kinase tracer 314 binding to recombinant human full-length N-terminal His6-tagged p110alpha/p85alpha expressed in baculovirus expression system to Ki for inhibition of alexa fluor 647-labeled kinase tracer 314 binding to recombinant human N-terminal GST-fused mTOR (1360 to 2549 residues) expressed in baculovirus expression system. A digest of the protocol: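 Ratio of Ki values from the TR-FRET tracer 314 displacement assays. p110α: His6-tagged enzyme, biotin anti-His antibody and Eu-streptavidin (2 nM each), tracer at 20 nM, buffer 50 mM HEPES pH 7.5, 10 mM MgCl2, 1 mM EGTA, 0.01% Brij-35. mTOR: GST-mTOR 1360–2549, Eu-anti-GST, tracer 10 nM, HEPES/5 mM MgCl2/EGTA/Pluronic buffer.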

The target of the next series is mTORC1 (Homo sapiens, UniProt P42345). The series is described as follows: Inhibition of mTORC1 in human A2058 cells assessed as reduction in ribosomal protein S6 phosphorylation at Ser235/236 residues incubated for 1 hr by Western blot analysis. It counts as cell-based. A digest of the protocol: (§1)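 In-cell Western assay. A2058 cells (2 × 10^4/well) grown 24 h at 37 °C, 5% CO2, then exposed 1 h to inhibitor or DMSO. Cells fixed in 4% PFA, blocked, and stained for the phospho-protein with α-tubulin as internal standard; infrared fluorescence read-out. Signals normalized to tubulin and to DMSO controls to derive IC50.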

Series [2] deals with Serine/threonine-protein kinase mTOR (Homo sapiens, UniProt P42345). Briefly: Inhibition of alexa fluor 647-labeled kinase tracer 314 binding to recombinant human N-terminal GST-fused mTOR (1360 to 2549 residues) expressed in baculovirus expression system by TR-FRET assay. A digest of the protocol:
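LanthaScreen TR-FRET tracer displacement. GST-fused truncated mTOR (aa 1360–2549) detected with Eu-anti-GST antibody (2 nM). […] Buffer: 50 mM HEPES, 5 mM MgCl2, 1 mM EGTA, 0.01% Pluronic F-127. Ki derived from displacement.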
A general note: Time-resolved FRET reads energy transfer from a long-lived donor to a nearby acceptor.

Series [3] addresses PI3-kinase p110-alpha/p85-alpha (Homo sapiens, UniProt P42336). The series is described as follows: Inhibition of alexa fluor 647-labeled kinase tracer 314 binding to recombinant human full-length N-terminal His6-tagged p110alpha/p85alpha expressed in baculovirus expression system by TR-FRET assay.
The target in another series is mTORC2 (Homo sapiens, UniProt P42345). Briefly: Inhibition of mTORC2 in human A2058 cells assessed as reduction in PKB phosphorylation at S473 residues incubated for 1 hr by Western blot analysis. It counts as cell-based. A digest of the protocol: as §1
In general terms: A western blot detects proteins with antibodies after separation by electrophoresis.

Another series has as its target T1, Cytochrome P450 1A1 (Homo sapiens, UniProt P04798).
T1 sequence (P04798 whole entry): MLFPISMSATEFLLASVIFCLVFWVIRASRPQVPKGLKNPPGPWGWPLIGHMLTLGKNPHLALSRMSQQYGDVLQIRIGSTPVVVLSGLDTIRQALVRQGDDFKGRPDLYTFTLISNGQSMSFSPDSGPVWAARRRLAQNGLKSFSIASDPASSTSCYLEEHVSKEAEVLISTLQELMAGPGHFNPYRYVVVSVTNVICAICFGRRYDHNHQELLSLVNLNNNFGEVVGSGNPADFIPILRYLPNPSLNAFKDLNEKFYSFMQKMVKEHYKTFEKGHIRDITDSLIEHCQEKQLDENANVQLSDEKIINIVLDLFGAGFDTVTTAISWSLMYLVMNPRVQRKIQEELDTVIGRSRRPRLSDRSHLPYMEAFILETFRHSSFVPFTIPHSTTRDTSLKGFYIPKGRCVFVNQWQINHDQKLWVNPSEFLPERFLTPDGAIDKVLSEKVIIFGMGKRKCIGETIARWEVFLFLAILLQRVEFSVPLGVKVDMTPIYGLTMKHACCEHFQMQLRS
The series is described as follows: Drug level treated with 5-((R)-4-((R)-3-Methylmorpholino)-5a,6,8,9-tetrahydro-5H-pyrimido[5',4':4,5]pyrrolo[2,1-c][1,4]oxazin-2-yl)pyrimidin-2-amine assessed as recombinant human CYP1A1-mediated compound formation incubated for 60 mins by LC/MS analysis. Format: ADME. To be noted: recombinant enzyme, 1 h. A digest of the protocol:
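Human recombinant CYP1A1 or CYP1A2 Supersomes (25 pmol/mL) incubated with compound at 1 μM (0.25% DMSO) plus NADP+-regenerating cofactors at 37 °C for 60 min. Reaction stopped with ACN containing internal standard. Parent and metabolites expressed as percentage of total peak areas.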

The species named for series [4] is Homo sapiens. Briefly: Selectivity ratio of Kd for binding affinity to human wild-type partial length PI3Kalpha (R108 to N1068 residues) expressed in mammalian expression system to Kd for binding affinity to wild-type human partial length mTOR (L1382 to W2549 residues) expressed in mammalian expression system. A digest of the protocol:
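Ratio of Kd values from the DNA-tagged kinase competition binding assay (qPCR read-out, 11-point 3-fold dilution from 30 μM, Hill fit with slope −1, duplicates): PI3Kα Kd divided by mTOR Kd.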

Chain of PI3-kinase p110-alpha/p85-alpha (P27986 whole entry): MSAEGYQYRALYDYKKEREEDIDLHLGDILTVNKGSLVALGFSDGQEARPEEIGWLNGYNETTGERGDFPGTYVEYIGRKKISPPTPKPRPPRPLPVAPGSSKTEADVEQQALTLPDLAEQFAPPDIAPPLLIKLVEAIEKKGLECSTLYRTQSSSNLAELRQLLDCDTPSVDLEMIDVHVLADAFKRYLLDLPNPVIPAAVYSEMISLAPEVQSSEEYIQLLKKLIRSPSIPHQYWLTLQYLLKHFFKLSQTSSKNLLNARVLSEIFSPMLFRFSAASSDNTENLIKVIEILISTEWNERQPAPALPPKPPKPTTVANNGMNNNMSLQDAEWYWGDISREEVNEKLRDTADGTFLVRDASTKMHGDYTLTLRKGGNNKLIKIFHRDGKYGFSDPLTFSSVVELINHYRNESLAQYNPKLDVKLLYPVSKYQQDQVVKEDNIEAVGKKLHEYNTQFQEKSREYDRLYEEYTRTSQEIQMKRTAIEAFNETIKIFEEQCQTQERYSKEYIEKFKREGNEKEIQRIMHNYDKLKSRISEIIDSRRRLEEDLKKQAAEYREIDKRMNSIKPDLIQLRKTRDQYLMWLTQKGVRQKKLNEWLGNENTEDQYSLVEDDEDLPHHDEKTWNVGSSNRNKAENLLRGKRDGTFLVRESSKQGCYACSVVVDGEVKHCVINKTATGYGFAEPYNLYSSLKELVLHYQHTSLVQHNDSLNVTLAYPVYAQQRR
Chain of PI3-kinase p110-alpha/p85-alpha (P42336 whole entry): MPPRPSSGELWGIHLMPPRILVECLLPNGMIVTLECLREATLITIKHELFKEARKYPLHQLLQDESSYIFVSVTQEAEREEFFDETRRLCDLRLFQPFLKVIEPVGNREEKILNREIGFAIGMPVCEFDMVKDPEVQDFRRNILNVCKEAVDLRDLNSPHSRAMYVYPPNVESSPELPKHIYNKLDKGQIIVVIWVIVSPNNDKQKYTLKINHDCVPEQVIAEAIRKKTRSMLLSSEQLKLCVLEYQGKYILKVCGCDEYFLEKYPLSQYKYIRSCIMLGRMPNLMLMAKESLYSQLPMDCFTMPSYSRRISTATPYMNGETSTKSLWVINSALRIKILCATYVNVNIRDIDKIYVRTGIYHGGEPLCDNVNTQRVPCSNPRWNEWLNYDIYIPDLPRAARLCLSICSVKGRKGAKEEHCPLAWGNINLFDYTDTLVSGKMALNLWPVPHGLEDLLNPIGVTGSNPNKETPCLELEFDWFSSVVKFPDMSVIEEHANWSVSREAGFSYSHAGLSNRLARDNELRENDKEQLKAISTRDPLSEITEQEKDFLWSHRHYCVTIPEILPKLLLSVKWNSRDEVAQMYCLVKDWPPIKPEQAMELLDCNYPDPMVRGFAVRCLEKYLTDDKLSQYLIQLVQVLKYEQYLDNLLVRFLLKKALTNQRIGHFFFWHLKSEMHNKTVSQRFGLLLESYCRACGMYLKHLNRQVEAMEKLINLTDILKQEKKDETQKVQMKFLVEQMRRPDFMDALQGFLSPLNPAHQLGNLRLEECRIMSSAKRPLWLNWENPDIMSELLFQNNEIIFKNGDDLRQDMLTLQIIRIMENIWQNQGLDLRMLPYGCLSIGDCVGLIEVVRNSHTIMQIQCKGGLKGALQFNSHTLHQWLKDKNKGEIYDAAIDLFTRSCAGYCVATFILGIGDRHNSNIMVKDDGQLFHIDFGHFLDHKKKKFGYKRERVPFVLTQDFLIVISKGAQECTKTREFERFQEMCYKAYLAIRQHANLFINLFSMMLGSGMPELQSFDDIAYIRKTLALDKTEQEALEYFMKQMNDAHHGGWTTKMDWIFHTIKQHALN

As to `C[C@@H]1COCCN1c1nc(-c2ccc(N)nc2)nc2c1C[C@H]1COCCN21`, the Ratio Ki in the series filed under Homo sapiens [1] worked out at 30. In addition, the IC50 on mTORC1 stood at 230 nM; at mTORC2, 363 nM. Further, the results for the Ki in series [2] and in series [3] were 31 nM and 923 nM, respectively.
On the same counts, the results for `Nc1ccc(-c2nc(N3CCOCC3)nc3c2C[C@@H]2COCCN32)cn1` are 0.4, 1860 nM, 1560 nM, 1280 nM and 541 nM.
With `Nc1cc(C(F)(F)F)c(-c2nc(N3CCOCC3)c3c(n2)N2CCCC[C@H]2C3)cn1`, the values for the 50% inhibitory concentration (IC50) on mTORC1 and at mTORC2 were 938 nM and 407 nM, respectively. Besides, in series [3], the Ki was 22 nM.
Regarding `Nc1cc(C(F)(F)F)c(-c2nc(N3CCOCC3)c3c(n2)N2CCOC[C@@H]2C3)cn1`, the IC50 at mTORC1 turned out to be 751 nM; on mTORC2 it was 353 nM. In addition, in series [3], the Ki was 21 nM.
As for `Nc1cc(C(F)(F)F)c(-c2nc(N3CCOCC3)c3c(n2)N2CCCC[C@@H]2C3)cn1`, the IC50 on mTORC1 turned out to be 1240 nM; at mTORC2 it was 321 nM. Besides, the Ki in series [3] is 48 nM.
Regarding `Nc1ccc(-c2nc(N3CCOCC3)nc3c2C[C@H]2COCCN32)cn1`, the Ratio Ki in the series listed under Homo sapiens [1] was determined as 1.1. For the same compound, the figures for the IC50 on mTORC1 and on mTORC2 were 1790 nM and 1870 nM, respectively. Further, the Ki was found to be 812 nM in series [2] and 867 nM in series [3].
On the same counts, the results for `Cc1cc(-c2nc3c(c(N4CCOC[C@H]4C)n2)C[C@@H]2COCCN32)cnc1N` are 172, 289 nM, 488 nM, 56 nM and 9630 nM.
On to `CC(C=O)N(CCO)c1nc(-c2cnc(N)nc2)nc2c1C[C@@H]1COC=CN21` (stereo partly drawn), for which the Drug metabolism result at Cytochrome P450 1A1 is given as “Metabolite_Detected”.
For the compound `Nc1ccc(-c2nc(N3CCOCC3)c3c(n2)N2CCOC[C@@H]2C3)cn1`, the Ratio Ki in the series filed under Homo sapiens [1] amounted to 1.1. Also, the IC50 at mTORC1 came out at 164 nM; at mTORC2, 194 nM. Further, the figures for the Ki in series [2] and in series [3] were 69 nM and 76 nM, respectively.
For `CC1(C)COCCN1c1nc(-c2ccc(N)nc2)nc2c1C[C@H]1COCCN21` the same measures were 59, 991 nM, 1330 nM, 121 nM and 7190 nM.
Turning to `Nc1cc(C(F)F)c(-c2nc(N3C4CCC3COC4)nc(N3C4CCC3COC4)n2)cn1`, the Ratio Ki in the series filed under Homo sapiens [1] was 389. Further, the Selectivity ratio in the series listed under Homo sapiens [4] was more than 3700. Further, the IC50 came to 85.2 nM at mTORC1 and 190 nM at mTORC2.
Regarding `Nc1cc(C(F)(F)F)c(-c2nc(N3CCCCC3)c3c(n2)N2CCOC[C@@H]2C3)cn1`, the IC50 on mTORC1 is 43300 nM; at mTORC2, 21900 nM. In addition, the Ki in series [3] was 2830 nM.
`Cc1cc(N)ncc1-c1nc2c(c(N3CCOC[C@H]3C)n1)C[C@@H]1COCCN21`: the Ratio Ki in the series filed under Homo sapiens [1] came to 33. In addition, the IC50 came out at 826 nM at mTORC1 and 1540 nM on mTORC2. Also, the Ki in series [2] came out at 85 nM; in series [3], 2760 nM.
For the compound `Nc1cc(C(F)(F)F)c(-c2nc(N3CCOCC3)c3c(n2)N2CCOC[C@H]2C3)cn1`, the results for the IC50 on mTORC1 and at mTORC2 were 524 nM and 355 nM, respectively. In series [3], the Ki was determined as 56 nM.
With `Nc1ccc(-c2nc(N3C4CCC3COC4)c3c(n2)N2CCOC[C@H]2C3)cn1`, the Ratio Ki in the series listed under Homo sapiens [1] came out at 36. In addition, the IC50 at mTORC1 came to 132 nM; at mTORC2 it was 152 nM. Further, the inhibition constant (Ki) turned out to be 31 nM in series [2] and 1110 nM in series [3].
On the same counts, the results for `COC(OC)c1nc(N)ncc1-c1nc2c(c(N3CCOC[C@H]3C)n1)C[C@@H]1COCCN21` are 2, 377 nM, 534 nM, 34 nM and 66 nM.
`Nc1ccc(-c2nc(N3CC4CCC(C3)O4)c3c(n2)N2CCOC[C@H]2C3)cn1`: the Ratio Ki in the series listed under Homo sapiens [1] is 53. In addition, the IC50 at mTORC1 turned out to be 160 nM; on mTORC2, 207 nM. Further, the Ki turned out to be 27 nM in series [2] and 1410 nM in series [3].
For `COC(OC)c1cc(N)ncc1-c1nc2c(c(N3CCOC[C@H]3C)n1)C[C@@H]1COCCN21` the same measures were 3.7, 2420 nM, 6520 nM, 300 nM and 1120 nM.
Take `Nc1cc(C(F)(F)F)c(-c2nc(N3CCCCC3)c3c(n2)N2CCOC[C@H]2C3)cn1`: the IC50 was 2650 nM at mTORC1 and 2080 nM at mTORC2. Also, the Ki in series [3] is 138 nM.
As to `Nc1ccc(-c2nc(N3C4CCC3COC4)c3c(n2)N2CCOC[C@@H]2C3)cn1`, in the series listed under Homo sapiens [1], the Ratio Ki was determined as 54. Also, the figures for the IC50 at mTORC1 and on mTORC2 were 354 nM and 389 nM, respectively. The Ki came out at 60 nM in series [2] and 3230 nM in series [3].
As for `Nc1ccc(-c2nc(N3CCOCC3)c3c(n2)N2CCOC[C@H]2C3)cn1`, the Ratio Ki in the series listed under Homo sapiens [1] fell in the range of 18 to 18.3. The IC50 on mTORC1 is 96 nM; on mTORC2, 116 to 118 nM. Also, the Ki in series [2] is 24 nM; in series [3] it was 432 nM.
In the case of `C[C@H]1COCCN1c1nc(-c2ccc(N)nc2)nc2c1C[C@@H]1COCCN21`, in the series listed under Homo sapiens [1], the Ratio Ki was 43. Moreover, the IC50 came to 149 nM at mTORC1 and 194 nM on mTORC2. Further, the inhibition constant Ki is 9.1 nM in series [2] and 386 nM in series [3].
On the same counts, the results for `Nc1ccc(-c2nc(N3CC4CCC(C3)O4)c3c(n2)N2CCOC[C@@H]2C3)cn1` are 13, 245 nM, 403 nM, 96 nM and 1220 nM.
For `C[C@H]1COCCN1c1nc(-c2ccc(N)nc2)nc2c1C[C@H]1COCCN21` the same measures were 0.9, 432 nM, 416 nM, 104 nM and 98 nM.
Regarding `COc1cc(N)ncc1-c1nc2c(c(N3CCOC[C@H]3C)n1)C[C@@H]1COCCN21`, in the series listed under Homo sapiens [1], the Ratio Ki was found to be 77. For the same compound, the IC50 at mTORC1 came to 2520 nM; on mTORC2, 3760 nM. For the same compound, the Ki in series [2] came to 208 nM; in series [3] it was 16000 nM.
For `CC1(C)COCCN1c1nc(-c2ccc(N)nc2)nc2c1C[C@@H]1COCCN21` the same measures were 16, 136 nM, 409 nM, 24 nM and 376 nM.
